The source made the active and inactive calls. The calls are words filed in the database; no cut-off is given here.
Legend:
[1] = target: T1, Prostaglandin G/H synthase 1 (Ovis aries, UniProt P05979); test: Inhibition of ovine COX-1 assessed as PGF2alpha formation using arachidonic acid as substrate pretreated with compound for 20 mins prior to substrate addition by spectrophotometric analysis
T1 sequence (P05979 whole entry): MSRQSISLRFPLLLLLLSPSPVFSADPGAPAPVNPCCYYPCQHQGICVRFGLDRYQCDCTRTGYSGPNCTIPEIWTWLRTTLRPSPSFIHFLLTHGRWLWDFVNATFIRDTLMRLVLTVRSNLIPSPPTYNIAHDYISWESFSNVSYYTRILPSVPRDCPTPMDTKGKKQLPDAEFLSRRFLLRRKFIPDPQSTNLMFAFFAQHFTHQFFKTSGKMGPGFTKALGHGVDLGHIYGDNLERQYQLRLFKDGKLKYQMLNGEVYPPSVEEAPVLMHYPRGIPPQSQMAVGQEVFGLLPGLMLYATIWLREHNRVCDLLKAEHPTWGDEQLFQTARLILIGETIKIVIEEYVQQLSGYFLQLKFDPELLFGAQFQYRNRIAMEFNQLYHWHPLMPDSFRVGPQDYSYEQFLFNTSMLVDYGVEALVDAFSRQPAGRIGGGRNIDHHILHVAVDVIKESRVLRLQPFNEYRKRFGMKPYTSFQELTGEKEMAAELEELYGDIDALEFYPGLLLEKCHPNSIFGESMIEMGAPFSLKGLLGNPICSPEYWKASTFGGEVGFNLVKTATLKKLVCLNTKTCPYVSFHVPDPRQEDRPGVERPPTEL

[2] = Inhibition of soyabean 5-LOX using arachidonic acid as substrate by microplate scanning spectrophotometer analysis; set-up: species or system Glycine max
Summary of the method: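 Soybean lipoxygenase in assay buffer was mixed with compound (DMSO solutions at 0.01 to 100 μM, 1:10 into enzyme solution). Reaction started with arachidonic acid; plate shaken 5 min, chromogen added, shaken 5 min, read at 490 nm. Blanks and positive controls included. Duplicates, deviation <5%, averaged; percent inhibition calculated from activity.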

[3] = target: T2, Prostaglandin G/H synthase 2 (Homo sapiens, UniProt P35354); test: Competitive inhibition of human recombinant COX-2 by UV-Visible spectrophotometry
T2 sequence (P35354 whole entry): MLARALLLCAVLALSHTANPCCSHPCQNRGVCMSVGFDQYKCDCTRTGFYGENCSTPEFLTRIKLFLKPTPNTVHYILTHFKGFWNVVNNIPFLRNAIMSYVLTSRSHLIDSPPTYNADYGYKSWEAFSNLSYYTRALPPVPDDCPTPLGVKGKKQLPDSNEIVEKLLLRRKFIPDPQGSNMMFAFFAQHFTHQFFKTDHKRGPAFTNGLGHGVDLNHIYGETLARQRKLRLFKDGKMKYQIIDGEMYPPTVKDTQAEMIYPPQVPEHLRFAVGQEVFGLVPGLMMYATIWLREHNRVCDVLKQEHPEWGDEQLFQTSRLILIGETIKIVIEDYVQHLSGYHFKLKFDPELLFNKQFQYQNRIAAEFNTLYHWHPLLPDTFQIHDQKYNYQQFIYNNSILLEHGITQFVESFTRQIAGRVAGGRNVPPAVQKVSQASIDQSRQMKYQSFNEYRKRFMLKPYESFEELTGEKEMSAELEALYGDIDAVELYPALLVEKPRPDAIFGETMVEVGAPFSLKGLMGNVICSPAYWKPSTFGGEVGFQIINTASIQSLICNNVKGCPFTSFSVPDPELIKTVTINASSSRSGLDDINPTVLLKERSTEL
Summary of the method: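 Double reciprocal plot from UV-vis absorbance change at the maximum. Arachidonic acid in HEPES:DMSO (1:1) added in 5 µl increments (each giving 50 µM final) to a fixed enzyme concentration. Repeated with inhibitor at fixed 10 µM and 20 µM. Type of inhibition taken from where the extrapolated trails meet; also from IC50 versus Ki comparison.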

Mus musculus [4] = test: Anti-hyperalgesic activity against Swiss albino mouse assessed as reduction in paw lickings at 5 mg/kg, ip administered 30 mins prior to capsaicin injection relative to control; format: functional
[5] = target: T3, Prostaglandin G/H synthase 2 (Homo sapiens) (UniProt P35354)
T3 sequence (whole entry): T2 sequence (P35354 whole entry)

Mus musculus [6] = test: Anti-hyperalgesic activity against Swiss albino mouse assessed as reduction in paw lickings at 10 mg/kg, ip administered 30 mins prior to capsaicin injection relative to control; format: functional
Summary of the method: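 Swiss albino mice, 5 per group; compound given i.p. 30 min before 20 μL capsaicin injected into plantar surface of right hind paw. […] Paw lickings and twitchings counted over 10 min after capsaicin as hyperalgesia indicator; mean ± SEM, one-way ANOVA with Tukey's test versus control.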

Glycine max [7] = test: Competitive inhibition of soyabean 5-LOX using arachidonic acid as substrate by double reciprocal plot analysis
Summary of the method: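 Arachidonic acid in HEPES:DMSO (1:1) at 2 mM, added in 5 μL increments (50 μM final each) to fixed enzyme. Change in substrate absorbance at maxima plotted double-reciprocally, without inhibitor and with 10 μM or 20 μM inhibitor; intersection of the extrapolated lines indicates inhibition type.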

Glycine max [8] = tested on: Glycine max
[9] = Competitive inhibition of soyabean 5-LOX by UV-Visible spectrophotometry; set-up: species or system Glycine max
Mus musculus [10] = test: Anti-hyperalgesic activity against Swiss albino mouse assessed as reduction in paw lickings at 5 mg/kg, ip administered 30 mins prior to capsaicin injection and 30 mins after 200 ug misoprostol injection; format: functional, organism-based
Summary of the method: (§1)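 Mice (5 per group, 7 groups), all treatments i.p. Misoprostol (200 μg) or substance P (10 μg) given 30 min before test compound (5 mg Kg⁻¹); capsaicin (20 μL) injected into right hind paw plantar surface 30 min later. Controls received normal saline. Paw lickings counted over 10 min after capsaicin.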

Mus musculus [11] = test: Acute toxicity against Swiss albino mouse assessed as lesser inflammatory cells and decreased area of necrosis in stomach at 5 to 300 mg, po measured after 14 days; format: organism-based; conditions: in vivo, 336 h
Mus musculus [12] = test: Acute toxicity against Swiss albino mouse assessed as histological changes in heart at 5 to 300 mg, po measured after 14 days; format: organism-based; conditions: in vivo, 336 h
Summary of the method: (§2)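 Oral single doses of 5 mg, 50 mg and 300 mg to mice in three groups of three. Observed continuously for 4 h for signs of toxicity, then at regular intervals over the first 24 h and once daily for 14 days. Animals sacrificed at day 14; histology of liver, kidney and heart.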

Mus musculus [13] = test: Acute toxicity against Swiss albino mouse assessed as histological changes in kidney at 5 to 300 mg, po measured after 14 days; format: organism-based; conditions: in vivo, 336 h; summary of the method: as §2
Mus musculus [14] = test: Acute toxicity against Swiss albino mouse assessed as histological changes in liver at 5 to 300 mg, po measured after 14 days; format: organism-based; conditions: in vivo, 336 h; summary of the method: as §2
Mus musculus [15] = test: Anti-inflammatory activity against Swiss albino mouse assessed as reduction in paw thickness at 5 mg/kg, ip administered 30 mins prior to dextran injection measured after 4 hrs by vernier calliper analysis relative to control; format: functional
Summary of the method: (§3)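 Swiss albino mice, 5 per group. […] Paw thickness measured by vernier calipers at 1, 2, 3, 4, 6 and 24 h. Reduction expressed relative to control; mean ± SEM.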

Mus musculus [16] = test: Anti-inflammatory activity against Swiss albino mouse assessed as reduction in paw thickness at 10 mg/kg, ip administered 30 mins prior to dextran injection measured after 4 hrs by vernier calliper analysis relative to control; format: functional; summary of the method: as §3
Mus musculus [17] = test: Anti-hyperalgesic activity against Swiss albino mouse assessed as reduction in paw lickings at 5 mg/kg, ip administered 30 mins prior to capsaicin injection and 30 mins after 10 ug substance-P injection; format: functional, organism-based; summary of the method: as §1

Row | IC50 [1] [µM] | IC50 [2] [nM] | Ki [3] [nM] | Ka [5] | Ka (Glycine max [8]) | Ki [9] [nM] | Compound | other results
1 | 90.1 | 8.6 |  |  |  |  | Cc1ccc(S(=O)(=O)n2cc(C(=O)C(=O)NCC(=O)O)c3ccccc32)cc1 | 
2 | 43.5 | 4 | 5 | 3.25 ×10⁶ /M | 2.06 ×10⁶ /M | 64 | Cc1ccc(S(=O)(=O)n2cc(C(=O)C(=O)NCC(=O)N[C@@H](Cc3c[nH]c4ccccc34)C(=O)O)c3ccccc32)cc1 | inhibition in vivo at 5 mg/kg (Mus musculus [4]): 88%; inhibition in vivo at 10 mg/kg (Mus musculus [6]): 96%; inhibition (Glycine max [7]): Active
3 | 20.2 | 3700 |  |  |  |  | COC(=O)CC[C@@H](NC(=O)[C@@H](Cc1cnc[nH]1)NC(=O)C(=O)c1cn(S(=O)(=O)c2ccc(C)cc2)c2ccccc12)C(=O)OC | 
4 | 13 |  |  |  |  |  | NS(=O)(=O)c1ccc(-n2nc(C(F)(F)F)cc2-c2ccc(Br)cc2)cc1 | 
5 | 151 | 2330 |  |  |  |  | Cc1ccc(S(=O)(=O)n2cc(C(=O)C(=O)N[C@H](Cc3cnc[nH]3)C(=O)N[C@H](CCC(=O)O)C(=O)O)c3ccccc32)cc1 | 
6 | 104 | 100 | 4660 | 1.81 ×10² /M | 2.08 ×10⁵ /M | 97 | COC(=O)CNC(=O)CNC(=O)C(=O)c1cn(S(=O)(=O)c2ccc(C)cc2)c2ccccc12 | 

Second part, the compound before the results:

Row | Compound | IC50 [1] [µM] | IC50 [2] [nM] | Ki [3] [nM] | Ka [5] | Ka (Glycine max [8]) | Ki [9] [nM] | other results
7 | CC(C)(C)Sc1c(CC(C)(C)C(=O)O)n(Cc2ccc(Cl)cc2)c2ccc(OCc3ccc4ccccc4n3)cc12 [QUIFLAPON] |  | 1600 |  |  |  |  | 
8 | Cc1ccc(S(=O)(=O)n2cc(C(=O)C(=O)NCC(=O)NCC(=O)O)c3ccccc32)cc1 | > 100 | 5 | 3120 | 1.9 ×10³ /M | 2.99 ×10⁵ /M | 232 | inhibition in vivo at 5 mg/kg (Mus musculus [4]): 90%; inhibition (Glycine max [7]): Active
9 | COC(=O)[C@H](Cc1c[nH]c2ccccc12)NC(=O)CNC(=O)C(=O)c1cn(S(=O)(=O)c2ccc(C)cc2)c2ccccc12 | 90.9 | 1000 | 1340 | 9.87 ×10³ /M | 7.7 ×10⁴ /M | 753 | 
10 | Cc1ccc(S(=O)(=O)n2cc(C(=O)C(=O)NCC(=O)N[C@H](Cc3c[nH]c4ccccc34)C(=O)O)c3ccccc32)cc1 | 98.3 | 15200 |  |  |  |  | 
11 | Cc1ccc(S(=O)(=O)n2cc(C(=O)C(=O)N[C@@H](Cc3c[nH]c4ccccc34)C(=O)O)c3ccccc32)cc1 | 87.2 | 10 |  |  |  |  | 
12 | COC(=O)CC[C@H](NC(=O)[C@H](Cc1cnc[nH]1)NC(=O)C(=O)c1cn(S(=O)(=O)c2ccc(C)cc2)c2ccccc12)C(=O)OC | 76.5 | 600 | 983 | 4.43 ×10⁴ /M | 3.02 ×10⁵ /M | 356 | 
13 | COC(=O)CNC(=O)[C@H](Cc1c[nH]c2ccccc12)NC(=O)C(=O)c1cn(S(=O)(=O)c2ccc(C)cc2)c2ccccc12 | 9.89 | 800 | 2900 | 7.91 ×10³ /M | 5.6 ×10⁴ /M | 946 | 
14 | Cc1ccc(S(=O)(=O)n2cc(C(=O)C(=O)N[C@@H](Cc3c[nH]c4ccccc34)C(=O)NCC(=O)O)c3ccccc32)cc1 | 2.21 | 2 | 109 | 3.29 ×10⁵ /M | 3.36 ×10⁶ /M | 42 | inhibition (Mus musculus [10]): Active; Activity (Mus musculus [11]): Non-toxic; Activity (Mus musculus [12]): Non-toxic; Activity (Mus musculus [13]): Non-toxic; Activity (Mus musculus [14]): Non-toxic; inhibition in vivo at 5 mg/kg (Mus musculus [4]): 96%; inhibition in vivo at 5 mg/kg (Mus musculus [15]): 47%; inhibition in vivo at 10 mg/kg (Mus musculus [16]): 49%; inhibition (Glycine max [7]): Active; inhibition (Mus musculus [17]): inactive
15 | COC(=O)[C@@H](Cc1c[nH]c2ccccc12)NC(=O)CNC(=O)C(=O)c1cn(S(=O)(=O)c2ccc(C)cc2)c2ccccc12 | 65.5 | 12200 |  |  |  |  | 
16 | O=C(O)Cc1ccccc1Nc1c(Cl)cccc1Cl [DICLOFENAC] |  |  |  |  |  |  | inhibition in vivo at 10 mg/kg (Mus musculus [6]): 90%; inhibition in vivo at 10 mg/kg (Mus musculus [16]): 42%
17 | Cc1ccc(S(=O)(=O)n2cc(C(=O)C(=O)N[C@@H](Cc3cnc[nH]3)C(=O)N[C@@H](CCC(=O)O)C(=O)O)c3ccccc32)cc1 | 12.9 | 80 | 12 | 7.76 ×10⁵ /M | 1.99 ×10⁵ /M | 536 | inhibition (Mus musculus [10]): Active; inhibition in vivo at 5 mg/kg (Mus musculus [4]): 95%; inhibition in vivo at 5 mg/kg (Mus musculus [15]): 45%; inhibition in vivo at 10 mg/kg (Mus musculus [16]): 48%; inhibition (Glycine max [7]): Active; inhibition (Mus musculus [17]): inactive
18 | COC(=O)CNC(=O)[C@@H](Cc1c[nH]c2ccccc12)NC(=O)C(=O)c1cn(S(=O)(=O)c2ccc(C)cc2)c2ccccc12 | 71.3 | 8380 |  |  |  |  | 
19 | Cc1ccc(S(=O)(=O)n2cc(C(=O)C(=O)N[C@H](Cc3c[nH]c4ccccc34)C(=O)NCC(=O)O)c3ccccc32)cc1 | > 100 | 5610 |  |  |  |  | 
20 | Cc1ccc(S(=O)(=O)n2cc(C(=O)C(=O)N[C@@H](Cc3cnc[nH]3)C(=O)O)c3ccccc32)cc1 | > 100 | 2800 |  |  |  |  | 
